The list is not random: actives were taken first. Their share in the collection is about 2%.
FID counter – counter-screen for HCV NS3 helicase inhibitors: DNA intercalator displacement; 0.17% of 290,000 active; DNA fluorescent intercalator displacement, fluorescence; inhibition, % at 7.9 µM; in the data active = inhibition above about 37%;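 also: 0% = vehicle and 100% = reference compound; higher means more ethidium bromide displaced from hairpin DNA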
PABP polyA inh – blocks human PABP binding to poly(A) RNA; 1% of 290,000 active; inhibition, % at 35 µM; AID 2014; fluorescence polarization;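 also: calls also rest on retests at 20 µM and on dose response follow-up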
eIF4H inh – inhibitors of RNA binding by human eIF4H; eIF4H fluorescence polarization binding assay; inhibition, % at 35 µM; 0.94% of 290,000 active; Q15056;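 also: calls also rest on retests at 20 µM and on dose response follow-up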
NS3 helicase inh – inhibitors of Hepatitis C virus NS3 helicase. NS3 helicase DNA unwinding, Cy5 molecular beacon fluorescence. inhibition, % at 10.9 µM. 0.56% of 290,000 active. AID 1800;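 active = inhibition above the mean of all tested compounds plus 3 SD, set per campaign, cut at about 35% in these data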;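 also: 0% = DMSO wells and 100% = thioflavine S control wells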
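test system = hepatitis C virus NS3 helicase domain fragment enzyme | reagent = annealed dual-labelled DNA beacon duplex, ATP-started | times = 1 h at 25 °C | detection = Cy5 fluorescence, 0 and 60 min reads | read-out basis = percent inhibition from t60/t0 fluorescence ratio | control set = DMSO and thioflavine S | replication = one well per compound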
core dimer inh – HCV core protein dimerization inhibition; 0.33% of 300,000 active; TR-FRET GST/Flag-core106 dimerization, 1536-well; AID 1899; inhibition, % at 5 µM;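 active = inhibition above the mean of all tested compounds plus 3 SD, set per screening campaign, cut at about 45% in these data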
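assay system = GST-tagged and Flag-tagged HCV core protein residues 1-106 | controls = unlabelled core106 and no-GST-core106 wells | incubation = compound-protein-antibody incubation 4 h at 22.5 °C | probe or stimulus = Eu donor and XL665 acceptor anti-tag antibodies | read-out = % inhibition based on acceptor/donor emission ratio | signal = TR-FRET 671 and 617 nm emission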
MLLE-PAM2 inh – blocks PAM2 peptide binding to the PABP1 MLLE domain; P11940; GST-MLLE / FITC-PAM2 fluorescence polarization; inhibition, % at 20 µM; 0.36% of 360,000 active; AID 588489; in the data active = inhibition above about 35%, passing the limit was not always enough;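 also: plate controls were DMSO wells with GST-MLLE for no effect and wells lacking GST-MLLE protein for full effect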
* = called active by the depositor; ? = inconclusive; · = no result shown. Unless noted, no rule for the calls is given here.

SMILES | FID counter | PABP polyA inh | eIF4H inh | NS3 helicase inh | core dimer inh | MLLE-PAM2 inh
COc1ccc(C(=O)N/C(=C\c2ccco2)C(=O)NCc2cccnc2)cc1 | -6 | 8 | 61* | -1 | -1 | 15
Cc1ccc(OCC(=O)Nc2nnc(S(=O)(=O)N3CCCCCC3)s2)cc1 | -29 | 3 | 66* | 14 | 28 | -13
O=C(NC(=S)Nc1nc(-c2ccccc2)cs1)c1cccnc1 | -4 | -10 | -6 | -8 | 4 | 17
Cc1ccc(C)c(N2CCN(S(=O)(=O)c3ccc4[nH]c(=O)ccc4c3)CC2)c1 | -35 | 0 | 4 | -6 | 46* | -11
C#CCOCCOCCOCCNc1nc(N2CCN(C(=O)[C@H](CCCCN)n3cc([C@@H](N)C(C)CC)nn3)CC2)nc(N2CCN(C(=O)[C@H](CCCCN)n3cc([C@@H](N)CO)nn3)CC2)n1 (stereo partly specified) | 66* | 37 | 48 | -33 | 8 | ·
Cc1ccc(/C=c2\sc3nc(-c4ccco4)nn3c2=O)o1 | 1 | 67* | 90* | 25 | 62* | 8
O=C(Cn1ccc2ccccc2c1=O)NCC1COc2ccccc2O1 (stereo unspecified) | -1 | -2 | 5 | 17 | 6 | -6
CCC(=O)Nc1ccc(SC#N)cc1C | 0 | 5 | -6 | 15 | -13 | 59*
NCCC1CCCC(CCN)N1 (stereo unspecified) | · | · | · | · | 12 | 1
Cc1cc(=O)oc2c(C)c(OC(C)C(=O)NC(Cc3c[nH]c4ccc(O)cc34)C(=O)O)ccc12 (stereo unspecified) | -18 | 30 | 28 | 16 | 0 | 4
O=C(O)Cn1c2ccccc2c2ccccc21 | 0 | 6 | -3 | 0 | -2 | -17
O=C(OCC(=O)N1CCN(c2ccccc2)CC1)c1cccc([N+](=O)[O-])c1 | · | · | · | · | -1 | 10
CC1(CC(=O)N/N=C/c2ccc(-c3ccc(C(=O)O)cc3)o2)OCCO1 | 3 | 1 | 8 | 5 | -4 | -2
Cc1cccc2nc(CSCc3ccco3)cn12 | -2 | 72* | 76* | 8 | 4 | 44*
CCCN1CCc2[nH]c(=S)[nH]c(=O)c2C1 | -1 | 5 | 7 | 8 | -11 | 47*
C[C@]12CCC3C(CC=C4C[C@@H](O)CC[C@@]43C)C1CCC2[C@]1(C)CCC(=O)O1 (stereo partly specified) | -5 | -8 | 2 | 2 | -9 | 1
CC(=O)COc1ccc2oc(=O)cc(-c3cc4ccccc4o3)c2c1 | -30 | -4 | 7 | 13 | 12 | -13
CSC1=NC=C(C#N)C2=NC(c3c(Cl)cccc3Cl)NN12 (stereo unspecified) | · | · | · | · | · | -33
O=S(=O)(c1cccs1)N1CN(Cc2cccs2)c2nc3ccccc3nc21 | -5 | -5 | 0 | -5 | 12 | -13
Cc1ccc(-n2sc3ccccc3c2=O)cc1 | -6 | -10 | 8 | 3 | -14 | 16
COc1ccc(NC(=O)CC2Sc3ncnn3C2=O)cc1 (stereo unspecified) | -9 | -20 | -16 | 2 | 5 | 43*
Cc1ccc(C(=O)CSc2n[nH]c(-c3ccco3)n2)cc1C | -12 | 9 | 27 | 21 | 4 | 2
COC(=O)c1ccc(CNC(=O)C(C)N=C2NS(=O)(=O)c3ccccc32)cc1 (stereo unspecified) | · | · | · | · | · | -5
CN(C)S(=O)(=O)c1ccc(N2CCCC2)c(C(=O)NC2CCC(O)CC2)c1 (stereo unspecified) | · | · | · | · | 2 | 15
O=S(Cc1ccc(Cl)cc1)c1ccccc1 (stereo unspecified) | · | · | · | · | · | 8
SMILES | FID counter | PABP polyA inh | eIF4H inh | NS3 helicase inh | core dimer inh | MLLE-PAM2 inh
O=C(Nc1ccccc1C(=O)O)c1cncc(Br)c1 | -5 | 52 | 0.6* | 7 | -9 | -111
Cc1ccc2[nH]c(=O)c(CN(Cc3ccc4c(c3)OCO4)Cc3nnnn3Cc3ccco3)cc2c1 | -18 | 9 | -10 | 28 | 34 | 0
Cc1ccc(-c2c[n+](CC(=O)Nc3nc(-c4ccc(F)cc4)cs3)c3n2CCC3)cc1 | 44* | 10 | 0 | -75 | -8 | -2
N#Cc1c(N)sc(=S)c2c1CCN(Cc1ccccc1)C2 | · | 3 | ? | · | 57* | ·
COc1ccc(OC)c(NC(=O)Cc2ccc(NC3=NC4CS(=O)(=O)CC4S3)cc2)c1 (stereo unspecified) | -10 | 4 | 3 | 0 | 1 | -74
CCOC(=O)c1csc(NC(=O)CSc2nnnn2-c2ccc(OC)cc2)n1 | -3 | 9 | -5 | 3 | 4 | 0
O=C(Cc1ccc(S(=O)(=O)N2CCOCC2)s1)Nc1ccc2c(c1)CCC2 | -8 | 3 | 1 | -11 | 26 | -8
